Data as given in ChEMBL document CHEMBL1138349 (J Med Chem, 2007).
One block for each compound: values may come before it.

Experiments:
[1] = biological target: T1, Muscarinic acetylcholine receptor M1 (Homo sapiens, UniProt P11229); test: Displacement of [N-methyl-3H]scopolamine from human recombinant muscarinic M1 receptor expressed in CHO cells; format: cell-based
T1 sequence (P11229 whole entry): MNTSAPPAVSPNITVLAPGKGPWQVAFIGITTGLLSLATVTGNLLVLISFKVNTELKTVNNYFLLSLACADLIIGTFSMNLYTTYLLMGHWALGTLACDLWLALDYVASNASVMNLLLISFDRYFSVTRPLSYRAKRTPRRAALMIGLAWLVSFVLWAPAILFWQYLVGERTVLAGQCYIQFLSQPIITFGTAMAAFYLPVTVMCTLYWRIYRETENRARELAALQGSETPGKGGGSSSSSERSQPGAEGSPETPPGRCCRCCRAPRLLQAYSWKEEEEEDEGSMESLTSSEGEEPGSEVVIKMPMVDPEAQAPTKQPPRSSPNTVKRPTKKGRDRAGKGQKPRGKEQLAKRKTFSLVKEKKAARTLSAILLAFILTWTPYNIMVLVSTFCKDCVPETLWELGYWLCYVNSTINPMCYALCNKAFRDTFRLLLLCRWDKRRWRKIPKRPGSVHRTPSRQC

[2] = biological target: hERG (KCNH2) (Homo sapiens, UniProt Q12809); test: Inhibition of human hERG current at 1 uM
Sequence of hERG (KCNH2) (Q12809 whole entry): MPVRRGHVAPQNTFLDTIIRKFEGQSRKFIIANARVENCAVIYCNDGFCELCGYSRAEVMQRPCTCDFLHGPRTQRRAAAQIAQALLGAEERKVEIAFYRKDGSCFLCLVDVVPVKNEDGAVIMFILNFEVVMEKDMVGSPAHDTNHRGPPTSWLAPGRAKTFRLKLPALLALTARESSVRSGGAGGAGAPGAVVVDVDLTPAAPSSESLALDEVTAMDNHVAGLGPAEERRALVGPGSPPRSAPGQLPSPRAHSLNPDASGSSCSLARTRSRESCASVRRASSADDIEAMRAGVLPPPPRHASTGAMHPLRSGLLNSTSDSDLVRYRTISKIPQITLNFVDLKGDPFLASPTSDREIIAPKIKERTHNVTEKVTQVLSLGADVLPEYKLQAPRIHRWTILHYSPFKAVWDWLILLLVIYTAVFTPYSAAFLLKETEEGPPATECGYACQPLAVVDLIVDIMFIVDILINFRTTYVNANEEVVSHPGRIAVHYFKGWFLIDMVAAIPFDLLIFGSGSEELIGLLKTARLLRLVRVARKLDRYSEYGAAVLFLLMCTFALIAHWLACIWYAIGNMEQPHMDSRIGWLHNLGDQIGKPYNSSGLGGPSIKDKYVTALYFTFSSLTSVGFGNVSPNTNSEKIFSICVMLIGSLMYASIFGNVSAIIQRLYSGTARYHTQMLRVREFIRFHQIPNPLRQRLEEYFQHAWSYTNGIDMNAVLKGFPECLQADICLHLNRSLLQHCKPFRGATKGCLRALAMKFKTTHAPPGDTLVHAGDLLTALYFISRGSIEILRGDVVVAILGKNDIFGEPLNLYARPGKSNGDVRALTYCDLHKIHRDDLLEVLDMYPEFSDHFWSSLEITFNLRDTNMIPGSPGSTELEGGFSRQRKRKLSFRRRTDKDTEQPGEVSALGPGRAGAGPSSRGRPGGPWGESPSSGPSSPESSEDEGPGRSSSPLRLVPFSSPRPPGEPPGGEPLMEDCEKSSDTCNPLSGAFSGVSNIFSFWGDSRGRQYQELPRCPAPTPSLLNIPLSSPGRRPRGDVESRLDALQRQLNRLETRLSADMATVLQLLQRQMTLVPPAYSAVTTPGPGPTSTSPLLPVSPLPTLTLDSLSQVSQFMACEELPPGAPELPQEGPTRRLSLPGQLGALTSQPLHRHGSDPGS

[3] = Dissociation constant, pKa corresponding to the protonation of the primary amino group; format: physicochemical
[4] = test system: Rattus norvegicus; test: Inhibition of plasma DPP4 activity in Han Wistar rat at 1 mg/kg, po after 7 hrs; settings: read-out: Inhibition
[5] = test system: Mus musculus; test: Inhibition of plasma DPP4 activity in db/db C57BL/KSJ mouse at 1 mg/kg, po after 30 mins of glucose administration; settings: 0.5 h, read-out: Inhibition
[6] = Distribution coefficient, log D at pH 7.4; format: physicochemical; settings: octanol/water
[7] = Dissociation constant, pKa corresponding to the protonation of the quinazoline; format: physicochemical
[8] = test system: Rhesus monkey; test: Inhibition of plasma DPP4 activity in rhesus monkey at 1 mg/kg, po after 7 hrs; settings: Macaca mulatta, read-out: Inhibition
[9] = Half life in cynomolgus monkey at 5 mg/kg, po; format: ADME, organism-based, Macaca fascicularis; design: dose 5 mg/kg, route oral; settings: in vivo
[10] = Volume of distribution at steady state in cynomolgus monkey at 5 mg/kg, po and 1.5 mg/kg, iv; format: ADME, organism-based, Macaca fascicularis; settings: in vivo, read-out: Vdss
[11] = Half life in rat at 5 mg/kg, po; format: ADME, organism-based; design: dose 5 mg/kg, route oral; settings: in vivo
[12] = Aqueous solubility at pH 7.4; format: physicochemical; settings: buffer
Method in brief: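 Solubility was measured in aqueous medium at physiological pH 7.4, using a crystalline modification of the free base.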

[13] = Total mean residence time in rat at 5 mg/kg, po; format: ADME, organism-based; design: dose 5 mg/kg, route oral; settings: in vivo
[14] = test system: Mus musculus; test: Reduction in plasma glucose excursion in db/db C57BL/KSJ mouse at 1 mg/kg, po by oral glucose tolerance test; settings: read-out: Inhibition
[15] = Clearance in cynomolgus monkey at 5 mg/kg, po and 1.5 mg/kg, iv; format: ADME, organism-based, Macaca fascicularis; settings: in vivo
[16] = Volume of distribution at steady state in rat at 5 mg/kg, po and 5 mg/kg, iv; format: ADME, organism-based; settings: in vivo, read-out: Vdss
[17] = Clearance in rat at 5 mg/kg, po and 5 mg/kg, iv; format: ADME, organism-based; settings: in vivo
[18] = test system: Canis familiaris; test: Inhibition of plasma DPP4 activity in Beagle dog at 1 mg/kg, po after 7 hrs; settings: Canis lupus familiaris, read-out: Inhibition
[19] = Oral bioavailability in cynomolgus monkey at 5 mg/kg; format: ADME, organism-based, Macaca fascicularis; settings: in vivo
[20] = test system: Mus musculus; test: Reduction in plasma glucose excursion in db/db C57BL/KSJ mouse at 0.1 mg/kg, po by oral glucose tolerance test; settings: read-out: Inhibition
[21] = Oral bioavailability in rat at 5 mg/kg; format: ADME, organism-based; settings: in vivo
[22] = Total mean residence time in cynomolgus monkey at 5 mg/kg, po; format: ADME, organism-based, Macaca fascicularis; design: dose 5 mg/kg, route oral; settings: in vivo

SMILES: CC(C)=CCn1c(N2CCC[C@H](N)C2)nc2c1c(=O)n(CC(=O)c1ccccc1)c(=O)n2C
- IC50 [1]: 50 nM

SMILES: CC#CCn1c(N2CCC[C@@H](N)C2)nc2c1c(=O)n(CC(=O)c1ccccc1OCC(=O)NC)c(=O)n2C
- residual activity at 1 µM [2]: 88%
- IC50 [1]: 1170 nM

SMILES: CC#CCn1c(N2CCC[C@@H](N)C2)nc2c1c(=O)n(Cc1nc(C)cc3ccccc13)c(=O)n2C
- residual activity at 1 µM [2]: 78%
- IC50 [1]: 430 nM

SMILES: CC(C)=CCn1c(N2CCC[C@H](N)C2)nc2c1c(=O)n(Cc1nccc3ccccc13)c(=O)n2C
- residual activity at 1 µM [2]: 51%
- IC50 [1]: 26 nM

SMILES: CC#CCn1c(N2CCC[C@@H](N)C2)nc2c1c(=O)n(Cc1ccc(OC)cc1)c(=O)n2C
- residual activity at 1 µM [2]: 51%
- IC50 [1]: 518 nM

SMILES: CC(C)=CCn1c(N2CCC[C@@H](N)C2)nc2c1c(=O)n(Cc1nccc3ccccc13)c(=O)n2C
- residual activity at 1 µM [2]: 51%
- IC50 [1]: 5 nM

SMILES: CC#CCn1c(N2CCC[C@@H](N)C2)nc2c1c(=O)n(Cc1nc(C)c3ccccc3n1)c(=O)n2C [LINAGLIPTIN]
- pKa [3]: 8.6
- inhibition in vivo at 1 mg/kg [4]: > 70%
- inhibition in vivo at 1 mg/kg [5]: 76%
- logD [6]: 0.4
- pKa [7]: 1.9
- inhibition in vivo at 1 mg/kg [8]: > 70%
- half-life [9]: 41.4 h
- Vd [10]: 15.8 L/kg
- half-life [11]: 35.9 h
- solubility [12]: > 5000 µg/mL
- MRT [13]: 14.3 h
- inhibition in vivo at 1 mg/kg [14]: 66%
- IC50 [1]: 295 nM
- clearance [15]: 15.8 mL/min/kg
- Vd [16]: 5.4 L/kg
- clearance [17]: 37.3 mL/min/kg
- inhibition in vivo at 1 mg/kg [18]: > 70%
- bioavailability [19]: 50.1%
- inhibition in vivo at 0.1 mg/kg [20]: 15%
- bioavailability [21]: 50.7%
- MRT [22]: 17.4 h

Now from value to compound:

- IC50 [1]: 6160 nM
SMILES: CC#CCn1c(N2CCC[C@@H](N)C2)nc2c1c(=O)n(CC(=O)c1ccccc1)c(=O)n2C

- IC50 [1]: 1130 nM
SMILES: CC#CCn1c(N2CCC[C@H](N)C2)nc2c1c(=O)n(CC(=O)c1ccccc1)c(=O)n2C

- IC50 [1]: 25 nM
SMILES: CC(C)=CCn1c(N2CCC[C@@H](N)C2)nc2c1c(=O)n(CC(=O)c1ccccc1)c(=O)n2C
